# Like-named read-outs stand apart in the source and are kept apart here.
# Columns and labels:
# KP02 tumors = assay: In vivo tumor growth, subcutaneous KP02 tumors in C57BL/6 mice
# KP02 tumor cells = assay: ROS involvement: MTT viability with antioxidants α-tocopherol or NAC; type: cell-based, mouse; details: KP02, 4 μM compound 48 h; for Rescue of cell death by NAC: 100 μM NAC; for Rescue of cell death by α-tocopherol: 100 μM α-tocopherol 1 hour prior
# caspase-3 in KP02 cells = assay: Caspase-3 activation; type: cell-based, mouse; details: KP02, 25 μM, 5 hours, relative to vehicle
# Outline: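 KP02 cells (DMEM/Ham's F-12 1:1, 10% FBS, 37 °C, 5% CO2) seeded at 1 × 10^4/well 24 h before treatment. Exposed to 25 μM test compound for 5 h, with or without α-tocopherol (100 μM) or Z-DEVD-FMK (1 μM). Caspase-Glo reagent with luminogenic caspase substrate added, shaken 30 s, then 90 min at room temperature. Luminescence read relative to DMSO-treated cells. Triplicates; n ≥ 3 independent experiments, mean ± SEM.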
# BxPC3 = assay: MTT viability, 48 h; type: cell-based, human; details: read-out: Activity, EC50 BxPC3
# Panc02 = assay: MTT viability, 48 h; type: cell-based, mouse; details: read-out: Activity, EC50 Panc02
# KP02 = assay: MTT viability, 48 h; type: cell-based, mouse; details: read-out: Activity, EC50 KP02
# [1] = type: in vivo; details: for PCV: 7 at 750nmol/100μL, 1 and 2 at 1500nmol/100 μL, 2 weeks, n = 3, control 47.5 ± 3; for Necropsy/histology findings (pulmonary metastases, nephropathy) / Mouse weight at necropsy: after 2 weeks daily i.p. treatment; for Mouse weight at necropsy: vehicle 19.5± 0.5; for Treatment-related deaths: 750 nmol/100μL i.p. daily for two weeks
# KCKO = assay: MTT viability, 48 h; type: cell-based, mouse; details: read-out: Activity, EC50 KCKO
# [2] = tested on: pancreatic cancer cell lines; assay: MTT viability, summary over the panel of pancreatic cancer cell lines; details: 48 h, read-out: Cytotoxic EC50 values in most of the cell lines studied
# AsPC1 = assay: MTT viability, 48 h; type: cell-based, human; details: read-out: Activity, EC50 AsPC1
# σ1 receptor = σ1 receptor (Homo sapiens, UniProt Q99720); assay: σ1 binding by flow cytometry in MCF7σ1 cells; details: displacement of σ1 fluorescent compound, 0.1 nmol/L-10 μM
# Outline: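 MCF7 cells engineered for σ1 (DMEM, 10% FBS) incubated with test compound at 0.1, 1, 10, 100 nmol/L, 1 and 10 μM. Then 100 nmol/L σ1 fluorescent probe added for 75 min at 37 °C, with F390 (10 μM) co-incubated to mask σ2. Cells washed twice with PBS, detached (10 min, 37 °C), pelleted and resuspended in PBS. Fluorescence read by flow cytometry through a 530 nm band-pass filter, 50,000 events per sample.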
# P-gp = P-gp (Homo sapiens, UniProt P08183); assay: Calcein-AM assay in MDCK-MDR1 cells; type: cell-based; details: n.a. = not active, mean of n ≥ 3 ± SEM
# MIAPaCa-2 = assay: MTT viability, 48 h; type: cell-based, human; details: read-out: Activity, EC50 MIAPaCa-2, 48 hr treatment
# Panc-1 = assay: MTT viability, 48 h; type: cell-based, human; details: read-out: Activity, EC50 Panc-1
# [3] = tested on: pancreatic cancer cell lines
# [4] = tested on: mitochondrial superoxide in KP02 cells; assay: Mitochondrial superoxide detection; type: cell-based, mouse; details: KP02, 50 μM, 2 hours, MitoSOX Red
# Outline: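 KP02 cells seeded in 12-well plates 24 h ahead, then exposed to 50 μM test compound for 2 h at 37 °C, with or without α-tocopherol. Stained with MitoSOX Red (5 μM); after 2 h, washed with PBS, harvested with trypsin/EDTA and washed again. Oxidised dye (emission ~580 nm) read by flow cytometry in FL3 as mean fluorescence intensity. Triplicates.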
# [5] = 750 nmol/100μL vehicle i.p. daily for two weeks, vehicle mean 596 mm^3
# [6] = 1500 nmol/100μL vehicle i.p. daily for two weeks, vehicle mean 592 mm^3
# Sequence of P-gp (P08183 whole entry): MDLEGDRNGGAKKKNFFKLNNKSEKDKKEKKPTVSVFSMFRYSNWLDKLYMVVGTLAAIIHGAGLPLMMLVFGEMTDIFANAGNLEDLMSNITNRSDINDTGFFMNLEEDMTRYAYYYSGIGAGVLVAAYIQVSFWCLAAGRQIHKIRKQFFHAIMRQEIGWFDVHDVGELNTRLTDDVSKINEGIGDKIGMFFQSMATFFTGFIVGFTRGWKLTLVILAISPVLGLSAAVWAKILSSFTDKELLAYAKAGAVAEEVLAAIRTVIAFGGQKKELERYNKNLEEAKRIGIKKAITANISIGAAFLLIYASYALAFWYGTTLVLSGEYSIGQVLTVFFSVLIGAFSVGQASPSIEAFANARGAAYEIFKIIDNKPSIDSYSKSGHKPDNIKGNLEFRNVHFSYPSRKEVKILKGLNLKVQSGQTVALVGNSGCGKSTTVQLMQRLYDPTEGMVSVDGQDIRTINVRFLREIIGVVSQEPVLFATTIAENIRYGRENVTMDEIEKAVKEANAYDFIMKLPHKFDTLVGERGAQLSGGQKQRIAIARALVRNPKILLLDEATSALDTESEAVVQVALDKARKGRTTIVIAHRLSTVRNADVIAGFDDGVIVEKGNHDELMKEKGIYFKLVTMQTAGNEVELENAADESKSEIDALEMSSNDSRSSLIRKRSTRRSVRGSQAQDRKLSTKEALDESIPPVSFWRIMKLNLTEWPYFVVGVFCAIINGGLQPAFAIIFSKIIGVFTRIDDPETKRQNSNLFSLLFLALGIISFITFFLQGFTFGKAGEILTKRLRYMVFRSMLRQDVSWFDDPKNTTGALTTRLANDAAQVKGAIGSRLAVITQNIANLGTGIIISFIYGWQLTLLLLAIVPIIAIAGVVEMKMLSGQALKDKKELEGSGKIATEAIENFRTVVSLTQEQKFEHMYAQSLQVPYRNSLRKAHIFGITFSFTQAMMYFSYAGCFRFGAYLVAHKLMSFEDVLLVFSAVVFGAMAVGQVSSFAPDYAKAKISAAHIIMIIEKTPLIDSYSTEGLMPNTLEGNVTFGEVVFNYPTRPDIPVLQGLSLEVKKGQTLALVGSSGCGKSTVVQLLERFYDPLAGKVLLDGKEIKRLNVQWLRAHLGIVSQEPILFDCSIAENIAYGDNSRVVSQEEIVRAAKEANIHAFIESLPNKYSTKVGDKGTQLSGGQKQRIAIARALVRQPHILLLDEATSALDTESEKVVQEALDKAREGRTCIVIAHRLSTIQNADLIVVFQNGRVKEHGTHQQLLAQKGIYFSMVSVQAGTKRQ
# Sequence of σ1 receptor (Q99720 whole entry): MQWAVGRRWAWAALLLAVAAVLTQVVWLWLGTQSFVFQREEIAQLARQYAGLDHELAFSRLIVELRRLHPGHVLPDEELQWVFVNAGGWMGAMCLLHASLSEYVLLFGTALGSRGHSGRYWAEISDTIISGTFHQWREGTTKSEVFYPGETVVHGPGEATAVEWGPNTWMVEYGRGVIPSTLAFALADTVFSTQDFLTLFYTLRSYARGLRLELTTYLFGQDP
Molecule,Mean tumor volume after conclusion of treatment (KP02 tumors; [5]),Rescue of cell death by α-tocopherol (KP02 tumor cells),Increase of caspase-3 activity (caspase-3 in KP02 cells),"EC50 (BxPC3; Homo sapiens, BXPC-3, 48 h)","EC50 (Panc02; Mus musculus, Panc02, 48 h)","EC50 (KP02; Mus musculus, 48 h)",PCV [1],"Necropsy/histology findings (pulmonary metastases, nephropathy) [1]",Mouse weight at necropsy [1],"EC50 (KCKO; Mus musculus, 48 h)","EC50 (AsPC1; Homo sapiens, ASPC1, 48 h)",Interaction with the σ1 receptor (σ1 receptor),P-gp EC50 (P-gp),EC50 (MIAPaCa-2),other results
"CN(C)C(=S)N/N=C1\C(=O)Nc2ccccc21 [Compound 7, (Z)-N,N-Dimethyl-2-(2-oxoindolin-3-ylidene)hydrazinecarbothioamide]",328 mm^3,no cells were rescued,did not activate the caspase-3 at all,2.52 ± 0.5 µM,1210 ± 100 nM,2.83 ± 0.6 µM,42.65 ± 2.85%,foci of pulmonary metastases of the implanted tumor and a mild chronic progressive nephropathy,19.5 ± 0.5 grams,3.14 ± 0.4 µM,2.17 ± 0.3 µM,ruled out,completely abolished the interaction with the P-gp,18.3 ± 2.1 µM,"Rescue of cell death by NAC (KP02 tumor cells): even higher levels of cell death; EC50 [2]: 1210 to 3140 nM; EC50 (Panc-1; Homo sapiens, PANC-1, 48 h): > 100 µM"
"NC(=S)N/N=C1\C(=O)Nc2ccccc21 [Compound 8, (Z)-2-(2-Oxoindolin-3-ylidene)hydrazinecarbothioamide]",–,–,–,> 100 µM,> 100000 nM,> 100 µM,–,–,–,> 100 µM,> 100 µM,–,completely abolished the interaction with the P-gp,–,–
"COc1cc2c(cc1OC)C(=O)N(CCCCN1C(=O)/C(=N\NC(=S)N(C)C)c3ccccc31)CC2 [Compound 9, (Z)-2-(1-(4-(6,7-Dimethoxy-1-oxo-3,4-dihydroisoquinolin-2(1H)-yl)butyl)-2-oxoindolin-3-ylidene)-N,N-dimethylhydrazinecarbothioamide]",–,rescued the pancreatic cancer cells,did not activate the caspase-3 at all,5.93 ± 0.7 µM,2180 ± 300 nM,5.62 ± 1.1 µM,–,–,–,4.51 ± 0.8 µM,5.74 ± 0.5 µM,–,–,–,Rescue of cell death by NAC (KP02 tumor cells): even higher levels of cell death
"CCCCN1CCc2cc(OC)c(OC)cc2C1 [Compound 10, N-Butyl-6,7-dimethoxy-1,2,3,4-tetrahydroisoquinoline]",–,–,–,> 100 µM,> 100000 nM,> 100 µM,–,–,–,> 100 µM,> 100 µM,–,–,–,–
"CCCCN1CCN(C2CCCCC2)CC1 [Compound 11, 1-Butyl-4-cyclohexyl-piperazine]",–,–,–,> 100 µM,> 100000 nM,> 100 µM,–,–,–,> 100 µM,> 100 µM,–,complete loss of interaction with P-gp,–,–
"(Z)-2-(1-(4-(6,7-Dimethoxy-3,4-dihydroisoquinolin-2(1H)-yl)butyl)-2-oxoindolin-3-ylidene)-N,N-dimethylhydrazinecarbothioamide [Compound 1]",statistically similar to vehicle,rescued the pancreatic cancer cells,did not activate the caspase-3 at all,–,–,–,45.45 ± 4.15%,not noticed,17.5 ± 0.5 grams,–,–,ruled out,–,14.6 ± 2.2 µM,"Mean tumor volume after conclusion of treatment (KP02 tumors; [6]): 205 mm^3; EC50 (BxPC3; 48 hr treatment, MTT): 2.34 ± 0.8 µM; EC50 (Panc02; 48 hr treatment, MTT): 1330 ± 200 nM; EC50 (KP02; 48 hr treatment, MTT): 6.92 ± 0.9 µM; Treatment-related deaths [1]: without experiencing any treatment-related deaths; EC50 (KCKO; 48 hr treatment, MTT): 6.49 ± 1 µM; EC50 (AsPC1; 48 hr treatment, MTT): 2.01 ± 0.6 µM; EC50 [3]: 1.17 to 14.7 µM; Mitochondrial superoxide production, increase of mean fluorescence intensity [4]: 6 fold; EC50 (Panc-1; 48 hr treatment, MTT): 14.6 ± 2.1 µM"
"(Z)-2-[1-[4-(4-Cyclohexylpiperazin-1-yl)butyl]-2-oxoindolin-3-ylidene]-N,N-dimethylhydrazinecarbothioamide [Compound 2]",statistically similar to vehicle,rescued the pancreatic cancer cells,6 fold,–,–,–,51 ± 3.8%,not noticed,19 ± 1 grams,–,–,ruled out,–,10.8 ± 1.3 µM,"Mean tumor volume after conclusion of treatment (KP02 tumors; [6]): 196 mm^3; EC50 (BxPC3; 48 hr treatment, MTT): 6.15 ± 0.6 µM; EC50 (Panc02; 48 hr treatment, MTT): 1170 ± 400 nM; EC50 (KP02; 48 hr treatment, MTT): 7.32 ± 0.8 µM; Treatment-related deaths [1]: without experiencing any treatment-related deaths; EC50 (KCKO; 48 hr treatment, MTT): 6.18 ± 0.3 µM; EC50 (AsPC1; 48 hr treatment, MTT): 3.86 ± 0.2 µM; EC50 [3]: 1.17 to 14.7 µM; Mitochondrial superoxide production, increase of mean fluorescence intensity [4]: 20 fold; EC50 (Panc-1; 48 hr treatment, MTT): 8.73 ± 0.8 µM"

# From paper PMC5801006 (European journal of medicinal chemistry, 2017)
